ChEMBL document CHEMBL3102713, “The cytotoxic effect of 2-acylated-1,4-naphthohydroquinones on leukemia/lymphoma cells” (Bioorg Med Chem, 2014)

Key:
[1] = system: HS27; assay: Cytotoxicity against human HS27 cells assessed as cell viability after 72 hrs by MTS assay; type: cell-based; conditions: HS27, 72 h
Procedure, shortened: (§1)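 Cells seeded at 10,000 per well in 96-well plates; leukemia/lymphoma lines in RPMI, Hs27 fibroblasts in DMEM, both with 10% heat-inactivated FBS, penicillin and streptomycin, 37 °C, 5% CO2. Exposed to doubling concentrations from 1.56 to 100 µM for 72 h, then MTS added for 4 h. Absorbance read at 490 nm, reference 650 nm, cell-free background subtracted. Viability expressed relative to 1% DMSO solvent control. Eight replicates. IC50 is the concentration giving 50% inhibition of formazan conversion versus untreated cells.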

[2] = system: CCRF-CEM; assay: Cytotoxicity against human CCRF-CEM cells assessed as cell viability after 72 hrs by MTS assay; type: functional, cell-based; procedure, shortened: as §1
[3] = Cytotoxicity against human NALM6 cells assessed as cell viability after 72 hrs by MTS assay; type: functional, cell-based; conditions: NALM-6, 72 h; procedure, shortened: as §1
[4] = system: Ramos; assay: Cytotoxicity against human Ramos cells assessed as cell viability after 72 hrs by MTS assay; type: functional, cell-based; procedure, shortened: as §1
[5] = system: Jurkat; assay: Cytotoxicity against human Jurkat cells assessed as cell viability after 72 hrs by MTS assay; type: functional, cell-based; procedure, shortened: as §1
[6] = system: CCRF-CEM; assay: Induction of apoptosis in human CCRF-CEM cells using fluorogenic substrate assessed as caspase 3 activation at 50 uM after 8 hrs by measuring viable cells using flow cytometric analysis (reference value: 93.9%); type: functional
Procedure, shortened: (§2)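 CEM cells were seeded at 50,000 per well in RPMI with 10% FBS and exposed for 8 h at 37 °C, with CCCP (50 µM) as positive control and untreated and 1% DMSO controls. Cells were labelled with NucView 488 caspase-3/7 live-cell fluorogenic substrate. Green-positive cells were counted by flow cytometry (FL1 vs FL2 dot plots), about 10,000 events per sample, in triplicate.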

[7] = system: CCRF-CEM; assay: Cytotoxicity against human CCRF-CEM cells assessed as mitochondrial membrane depolarization at 50 uM after 8 hrs by JC-1 red/green staining-based flow cytometry analysis (reference value: 3.3%); type: functional
[8] = system: CCRF-CEM; assay: Induction of apoptosis in human CCRF-CEM cells using fluorogenic substrate assessed as caspase 3 activation at 50 uM after 8 hrs by measuring late apoptotic cells using flow cytometric analysis relative to control; type: functional; procedure, shortened: as §2
[9] = system: CCRF-CEM; assay: Induction of apoptosis in human CCRF-CEM cells assessed as caspase 3 activation at 50 uM after 8 hrs by measuring necrotic cells using flow cytometric analysis relative to control; type: functional; procedure, shortened: as §2
[10] = system: CCRF-CEM; assay: Cytotoxicity against human CCRF-CEM cells assessed as intact mitochondrial membrane potential at 50 uM after 8 hrs by JC-1 red/green staining-based flow cytometry analysis (reference value: 96.7%); type: functional
[11] = system: CCRF-CEM; assay: Induction of apoptosis in human CCRF-CEM cells using fluorogenic substrate assessed as caspase 3 activation at 50 uM after 8 hrs by measuring early apoptotic cells using flow cytometric analysis (reference value: 6.1%); type: functional; procedure, shortened: as §2
[12] = system: CCRF-CEM; assay: Induction of apoptosis in human CCRF-CEM cells using fluorogenic substrate assessed as caspase 3 activation at 1 uM after 8 hrs by measuring viable cells using flow cytometric analysis (reference value: 96.1%)
[13] = system: CCRF-CEM; assay: Cytotoxicity against human CCRF-CEM cells assessed as intact mitochondrial membrane potential at 10 uM after 8 hrs by JC-1 red/green staining-based flow cytometry analysis (reference value: 96.7%); type: functional
[14] = system: CCRF-CEM; assay: Cytotoxicity against human CCRF-CEM cells assessed as intact mitochondrial membrane potential at 10 uM after 6 hrs by JC-1 red/green staining-based flow cytometry analysis (reference value: 96.7%); type: functional
[15] = system: CCRF-CEM; assay: Induction of apoptosis in human CCRF-CEM cells assessed as early apoptotic cells at 10 uM after 72 hrs by measuring phosphatidylserine translocation using annexin V-FITC/propidium iodide staining-based flow cytometric analysis (reference value: 0.8%); type: functional
[16] = system: CCRF-CEM; assay: Induction of apoptosis in human CCRF-CEM cells assessed as late apoptotic cells at 10 uM after 72 hrs by measuring phosphatidylserine translocation using annexin V-FITC/propidium iodide staining-based flow cytometric analysis (reference value: 0.1%); type: functional
[17] = system: CCRF-CEM; assay: Induction of apoptosis in human CCRF-CEM cells assessed as viable cells at 10 uM after 72 hrs by measuring phosphatidylserine translocation using annexin V-FITC/propidium iodide staining-based flow cytometric analysis (reference value: 98.7%); type: functional; conditions: read-out: Activity
[18] = system: CCRF-CEM; assay: Induction of apoptosis in human CCRF-CEM cells using fluorogenic substrate assessed as caspase 3 activation at 10 uM after 8 hrs by measuring early apoptotic cells using flow cytometric analysis (reference value: 3.9%); type: functional
[19] = system: CCRF-CEM; assay: Induction of apoptosis in human CCRF-CEM cells assessed as necrotic cells at 10 uM after 72 hrs by measuring phosphatidylserine translocation using annexin V-FITC/propidium iodide staining-based flow cytometric analysis (reference value: 0.4%); type: functional
[20] = system: CCRF-CEM; assay: Induction of apoptosis in human CCRF-CEM cells assessed as caspase 3 activation at 10 uM after 8 hrs by measuring necrotic cells using flow cytometric analysis relative to control; type: functional
[21] = system: CCRF-CEM; assay: Cytotoxicity against human CCRF-CEM cells assessed as mitochondrial membrane depolarization at 10 uM after 8 hrs by JC-1 red/green staining-based flow cytometry analysis (reference value: 3.3%); type: functional
[22] = system: CCRF-CEM; assay: Cytotoxicity against human CCRF-CEM cells assessed as mitochondrial membrane depolarization at 10 uM after 6 hrs by JC-1 red/green staining-based flow cytometry analysis (reference value: 3.3%); type: functional
[23] = system: CCRF-CEM; assay: Induction of apoptosis in human CCRF-CEM cells assessed as caspase 3 activation at 10 uM after 8 hrs by measuring late apoptotic cells using flow cytometric analysis relative to control; type: functional
[24] = system: CCRF-CEM; assay: Cytotoxicity against human CCRF-CEM cells assessed as mitochondrial membrane depolarization at 10 uM by JC-1 red/green staining-based flow cytometry analysis; type: functional, cell-based; conditions: TDE = time-dependent effect
[25] = system: CCRF-CEM; assay: Induction of apoptosis in human CCRF-CEM cells assessed as viable cells at 50 uM after 72 hrs by measuring phosphatidylserine translocation using annexin V-FITC/propidium iodide staining-based flow cytometric analysis (reference value: 98.7%); type: functional; conditions: read-out: Activity
[26] = system: CCRF-CEM; assay: Induction of apoptosis in human CCRF-CEM cells assessed as necrotic cells at 50 uM after 72 hrs by measuring phosphatidylserine translocation using annexin V-FITC/propidium iodide staining-based flow cytometric analysis (reference value: 0.4%); type: functional
[27] = system: CCRF-CEM; assay: Induction of apoptosis in human CCRF-CEM cells assessed as late apoptotic cells at 50 uM after 72 hrs by measuring phosphatidylserine translocation using annexin V-FITC/propidium iodide staining-based flow cytometric analysis (reference value: 0.1%); type: functional
[28] = system: CCRF-CEM; assay: Induction of apoptosis in human CCRF-CEM cells assessed as early apoptotic cells at 50 uM after 72 hrs by measuring phosphatidylserine translocation using annexin V-FITC/propidium iodide staining-based flow cytometric analysis (reference value: 0.8%); type: functional

| Structure (SMILES) | IC50 [1] [µM] | IC50 [2] [µM] | IC50 [3] [µM] | IC50 [4] [µM] | IC50 [5] [µM] | also measured |
| --- | --- | --- | --- | --- | --- | --- |
| Cc1ccc(C(=O)c2cc(O)c3ccccc3c2O)cc1 | 4.37 | 0.74 | 2.41 | 0.52 | 3.35 | – |
| N#CC(C#N)=NNc1cccc(Cl)c1 [CARBONYL CYANIDE M-CHLOROPHENYLHYDRAZONE] | – | – | – | – | – | Activity [6]: 66.3%; Activity [7]: 100%; Activity [8]: 1.1%; Activity [9]: 0%; Activity [10]: 0%; Activity [11]: 32.6% |
| CC(=O)c1cc(O)c2ccccc2c1O | 9.87 | 5.24 | 5.09 | 0.75 | 5.6 | – |
| CCC(=O)c1cc(O)c2ccccc2c1O | 18 | 3.95 | 2.02 | 2.49 | 4.54 | – |
| CCCCCCCCCCCC(=O)c1cc(O)c2ccccc2c1O | 43.8 | 5.99 | 5.8 | 0.98 | 6.56 | Activity [12]: 64.8%; Activity [13]: 37.7%; Activity [14]: 63.2%; Activity [15]: 92.8%; Activity [16]: 3.7%; viability at 10 µM [17]: 0.5%; Activity [18]: 35.2%; Activity [19]: 3%; Activity [20]: 0%; Activity [21]: 62.3%; Activity [22]: 36.8%; Activity [23]: 0%; Activity [24]: tde |
| COc1ccc(C(=O)c2cc(O)c3ccccc3c2O)cc1 | 4.97 | 0.01 | 0.88 | 0.66 | 2.78 | – |
| C/C=C/C(=O)c1cc(O)c2ccccc2c1O | 37.1 | 3.19 | 4.63 | 4.25 | 6.24 | viability at 50 µM [25]: 78.6%; Activity [26]: 19.8%; Activity [27]: 0.4%; Activity [28]: 1.3% |
| O=C(c1ccccc1)c1cc(O)c2ccccc2c1O | 8.3 | 5.44 | 2.58 | 4.13 | 6.35 | – |
